Results as given in ChEMBL document CHEMBL1255475, “Mutant prevention concentrations of four carbapenems against gram-negative rods” (2010).

What was measured:
Type in all cases: functional
Conditions in all cases: read-out: IZ
[1] = tested on: Escherichia coli; assay: Antibacterial activity against beta-lactamase-positive ESBL-positive Escherichia coli assessed as […] in zone of inhibition at 30 ug by disk diffusion method in presence of clavulanic acid
In short: (§1)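 ESBL confirmation by disk diffusion using cefotaxime and ceftazidime disks (30 μg each) combined with a 10 μg clavulanic acid disk, compared against the disks alone.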

[2] = tested on: Escherichia coli; assay: Antibacterial activity against beta-lactamase-positive ESBL-positive Escherichia coli assessed as […] in zone of inhibition at 30 ug by disk diffusion method
In short: (§2)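 ESBL screen of β-lactamase-positive enteric isolates by disk diffusion using cefotaxime and ceftazidime disks (30 μg each) alone.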

[3] = tested on: Klebsiella pneumoniae; assay: Antibacterial activity against beta-lactamase-positive ESBL-positive Klebsiella pneumoniae assessed as […] in zone of inhibition at 30 ug by disk diffusion method in presence of clavulanic acid; in short: as §1
[4] = tested on: Klebsiella pneumoniae; assay: Antibacterial activity against beta-lactamase-positive ESBL-positive sKlebsiella pneumoniae assessed as decrease in zone of inhibition at 30 ug by disk diffusion method; in short: as §2

Measured: zone of inhibition at 30 µg/disc

O=C(O)[C@H]1/C(=C/CO)O[C@@H]2CC(=O)N21 [CLAVULANIC ACID]
≥ 5 mm: all assays above
